Results gathered from unrelated publications.
Protocols differ between the studies behind these lines.
Target: Rho-associated protein kinase 2 (ROCK2, Homo sapiens, UniProt O75116)

With CN1CC(Oc2cnc(C#N)cc2-c2ccn3nc(NC(=O)C4CC4)cc3c2)C1 the inhibition was 5% (enzyme activity, inhibitor; 1 µM).
CC(C)(C)c1nc2c(s1)c1nc(N)ncc1c1ccc(NS(=O)(=O)c3c(F)cccc3F)c(F)c12 has a remaining activity of 100% (enzyme activity, inhibitor, radiometric; 1 µM).
CCN(CC)c1ccc(C2=NNC(=O)CC2C)cc1[N+](=O)[O-] (stereo not shown) has a remaining activity of 99% (enzyme activity, inhibitor; 10 µM).
Cn1cncc1C1=CN(c2ncnc3[nH]cnc23)CCS1 has an inhibition of 93.3% (enzyme activity, inhibitor, radiometric; 2 µM).
For Cc1cc(NC(=O)c2cccc3cc(-c4cccc5[nH]nc(N)c45)ccc23)ccc1F, the activity vs control was 98% (enzyme activity, inhibitor; 0.1 µM).
With Cc1sc(C(=O)NC2COC2)cc1-n1cc(NC(=O)Nc2c(F)cccc2Cl)cn1 the remaining activity was 93.6% (enzyme activity, inhibitor; 10 µM).
With CC/C(=N\NC(=O)NCc1cccc(O)c1)c1ccc(O)c(C)c1O the inhibition was 82.6% (enzyme activity, inhibitor; 0.1 µM).
For Cn1cnc(Br)c1C1=CN(c2ncnc3[nH]cnc23)CCS1, the inhibition was 18.6% (enzyme activity, inhibitor, radiometric; 50 nM).
The inhibition of CNCc1ccc(-c2cc(-c3nc(-c4ccc(S(=O)(=O)C(C)C)cc4)cnc3N)on2)cc1 is reported as 0% (enzyme activity, inhibitor; 0.4 µM).
O=C1Nc2ccc(Cl)cc2C1=Cc1cc(Cl)c(O)c(Cl)c1 has a remaining signal of 90.6% (cell-free assay; 0.5 µM).
For COc1ccc2c(c1)O[C@H](c1ccc(OC)c(OC)c1)C[C@@H]2NC(=O)C1(c2ccc3c(c2)OC(F)(F)O3)CC1, the remaining binding was 88% (cell-free assay, competition with immobilised ligand; 1 µM).
With O=C1NC(=O)c2cc(Nc3ccc(F)cc3)c(Nc3ccc(F)cc3)cc21 the remaining signal was 92.8% (cell-free assay; 0.5 µM).
CNc1cccc2cc(C(=O)Nc3ccc(C(=O)O)cc3)c(=O)[nH]c12 gave an inhibition of 7.9% (enzyme activity, inhibitor; 10 µM).
Cn1c(=O)n(-c2ccc(C(C)(C)C#N)cc2)c2c3cc(-c4cnc5ccccc5c4)ccc3ncc21 gave a remaining activity of 84% (enzyme activity, inhibitor; 10 µM).
With CC(C)(O)[C@H]1CC[C@H](Nc2ccc3ncc(-c4cccc(C(F)(F)F)c4)n3n2)CC1 the remaining activity was 92.8% (enzyme activity, inhibitor; 1 µM).
Cc1ccc(Nc2nccc(N(C)c3ccc4c(C)n(C)nc4c3)n2)cc1S(N)(=O)=O has an inhibition of -15% (enzyme activity, inhibitor; 0.3 µM).
NS(=O)(=O)c1cc(NC(=O)C2(c3ccccc3Cl)CC2)ccc1Oc1cccc(Cl)c1 gave a remaining binding of 100% (cell-free assay, competition with immobilised ligand; 1 µM).
With CC(C)(C)C(=O)c1sc(NC2CCCCC2)nc1N the remaining activity was 107% (enzyme activity, inhibitor; 10 µM).
With O=C(CSc1nc2nccnc2c(=O)n1CCc1ccccc1)Nc1nccs1 the inhibition was 2% (enzyme activity, inhibitor; 10 µM).
CCS(=O)(=O)c1cc2cc(C[C@@](O)(CC(C)(C)c3ccc(F)cc3C(N)=O)C(F)(F)F)[nH]c2cn1 has a remaining binding of 76% (cell-free assay, competition with immobilised ligand; 1 µM).
With CS(=O)(=O)CCNCc1ccc(-c2ccc3ncnc(Nc4ccc(OCc5cccc(F)c5)c(Cl)c4)c3c2)o1 the remaining signal was 92.7% (cell-free assay; 0.5 µM).
The inhibition of CCCS(=O)(=O)Nc1ccc(F)c(C(=O)c2c[nH]c3ncc(-c4ccc(Cl)cc4)cc23)c1F is reported as under 10% (enzyme activity, inhibitor; 1 µM).
Cc1ccc(NC(=O)c2ccc(C)c(C(F)(F)F)c2)cc1C#Cc1nn(C2CCC(O)CC2)c2ncnc(N)c12 (stereo not shown) has a remaining signal of 56% (cell-free assay; 10 µM).
O=C(Nc1cnn(-c2csc(C(=O)NC3COC3)c2)c1)Nc1ccccc1Cl gave a remaining activity of 100% (enzyme activity, inhibitor; 5 µM).
With C[C@H](c1ccnc(Nc2nc3ccc(-c4cc(N(C)C)ncn4)cc3[nH]2)c1)N1CCN(C(=O)CC(F)(F)F)CC1 the remaining binding was 100% (cell-free assay, competition with immobilised ligand; 0.1 µM).
The remaining signal of c1ccc2c(-c3ccncc3)c[nH]c2c1 is reported as 71.9% (cell-free assay; 0.5 µM).
CO[C@@H](C)c1c(Nc2ccc([C@@H](N(C)C(=O)C3CCS(=O)(=O)CC3)C(F)(F)F)cc2)cnc2cc(Cl)nn12 has a remaining binding of 100% (cell-free assay, competition with immobilised ligand; 1 µM).
With Cc1ccc(C(=O)Nc2ccc(CN3CCN(C)CC3)c(C(F)(F)F)c2)cc1C#Cc1cnc2cccnn12 the remaining activity was 89% (enzyme activity, inhibitor; 23.5 nM).
For CC(=O)C1=C(C)N(c2cccc(C(F)(F)F)c2)C(=O)N[C@@H]1c1ccc(C#N)nc1, the remaining binding was 86.1% (cell-free assay, competition with immobilised ligand; 1 µM).
With COc1cc2ncnc(Nc3ccc(Oc4ccccc4)c(C)c3C)c2cc1OC the inhibition was 8% (enzyme activity, inhibitor; 1 µM).
For CCCOc1ccc(OC)c(F)c1C(=O)c1ccc(C(=O)N[C@@H]2CNC[C@H]2NC(=O)c2ccc3[nH]ncc3c2)cc1, the remaining activity was 4% (enzyme activity, inhibitor; 0.75 µM).
With FC(F)c1nc2ccccc2n1-c1nc(N2CCOCC2)nc(N2CCOCC2)n1 the remaining activity was 85% (enzyme activity, inhibitor; 10 µM).
The inhibition of CNC(=O)c1cc(Oc2ccc(NC(=O)Nc3ccc(Cl)c(C(F)(F)F)c3)cc2)ccn1 is reported as -11% (enzyme activity, inhibitor; 0.3 µM).
The remaining binding of O=C(Nc1cnc(Oc2ccc(F)cc2)nc1)N1CCc2ncccc2[C@@H]1c1ccc(F)cc1 is reported as 100% (cell-free assay, competition with immobilised ligand; 1 µM).
The remaining activity of COc1cc(Nc2cnc(C#N)c(O[C@H](C)CN(C)C)n2)ncc1-c1cnn(C)c1 is reported as 40% (enzyme activity, inhibitor, radiometric; 10 µM).
Cc1c(NC(=O)c2cc(C(N)=O)nc3cc(F)ccc23)c(C(F)(F)F)nn1Cc1ccc(C(C)(C)C)cc1 gave a remaining binding of 100% (cell-free assay, competition with immobilised ligand; 1 µM).
For C=CC(=O)Nc1cc(Nc2nccc(Nc3cc(Cl)c(F)cc3C(C)(C)O)n2)c(OC)cc1N1CC[C@@H](N(C)C)C1, the inhibition was 15% (enzyme activity, inhibitor; 1 µM).
